Reference: ChEMBL document CHEMBL1152851, “Synthesis, cytotoxicity and effects of some 1,2,4-triazole and 1,3,4-thiadiazole derivatives on immunocompetent cells” (Eur J Med Chem, 2009)

Assays:
[1] = Stimulation of immune response in pretreated thymocytes isolated from Graffi myeloid tumor bearing hamster assessed as ratio of migration area of experimental cells to control cells after 16 hrs by indirect agarose technique; type: cell-based; settings: cricetinae, thymocyte
Procedure, shortened: (§1)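 Cells came from treated tumor-bearing hamsters: spleen cells, thymocytes or blood lymphocytes. They were loaded into 3-mm wells cut in an agarose monolayer in 50 mm Petri dishes and kept 16 h at 37 °C, 5% CO2. The migration area was then measured. The migration index (LIF) is the ratio of experimental to control migration area. Values are means of three experiments.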

PBL [2] = test: Stimulation of immune response in pretreated […] isolated from Graffi myeloid tumor bearing hamster assessed as number of plaque forming cells after 24 hrs […]; type: cell-based; settings: cricetinae
[3] = Cytotoxicity against pretreated spleen cells isolated from Graffi myeloid tumor bearing hamster assessed as full lysis; type: cell-based; settings: cricetinae
[4] = Stimulation of immune response in pretreated thymocytes isolated from Graffi myeloid tumor bearing hamster assessed as rosette formation; type: cell-based; settings: cricetinae, thymocyte
[5] = Stimulation of immune response in pretreated thymocytes isolated from Graffi myeloid tumor bearing hamster assessed as number of plaque forming cells after 24 hrs […]; type: cell-based; settings: cricetinae, thymocyte
[6] = Stimulation of immune response in pretreated spleen cells isolated from Graffi myeloid tumor bearing hamster assessed as rosette formation; type: cell-based; settings: cricetinae
PBL [7] = test: Cytotoxicity against PBL isolated from solid form of Graffi myeloid tumor bearing hamster pretreated at 0.5 mg/ml, ip for 5 days measured after 24 hrs by trypan blue assay; settings: Cricetinae
Procedure, shortened: (§2)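 Tumor-bearing hamsters first received compound at 0.5 mg/ml i.p. Thymocytes or blood lymphocytes were isolated five days later. These were exposed in vitro to serial dilutions of a DMSO stock (5 mg/ml) for 24 h at 37 °C, 5% CO2, then scored with 0.2% trypan blue. Each IC50 is the mean of three parallel samples in three independent experiments.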

[8] = Cytotoxicity against solid form of Graffi myeloid tumor bearing hamster thymocytes after 24 hrs by trypan blue assay; type: cell-based; settings: cricetinae, thymocyte
Procedure, shortened: (§3)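 Thymocytes and peripheral blood lymphocytes came from sexually mature hamsters bearing solid Graffi myeloid tumor. Compounds were made up at 0.5 mg/ml in DMSO, and this stock was diluted 1:10, 1:100, 1:1000 and 1:100,000. Equal volumes of cells and dilution were mixed and held 24 h at 37 °C in humidified 5% CO2. Survival was scored by 0.2% trypan blue exclusion under the microscope, and IC50 was derived.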

[9] = Stimulation of immune response in pretreated thymocytes isolated from Graffi myeloid tumor bearing hamster assessed as migration area after 16 hrs by indirect agarose technique; type: cell-based; settings: cricetinae, thymocyte; procedure, shortened: as §1
PBL [10] = test: Stimulation of immune response in pretreated PBL isolated from Graffi myeloid tumor bearing hamster assessed as rosette formation; type: cell-based; settings: cricetinae
[11] = Stimulation of immune response in pretreated spleen cells isolated from Graffi myeloid tumor bearing hamster assessed as number of plaque forming cells after 24 hrs by modified agar-plate method; type: cell-based; settings: cricetinae
Procedure, shortened: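 Plaque-forming (haemolysin-producing B) cells were counted by the Cunningham–Szenberg method. Cells from treated tumor-bearing hamsters were mixed with complement and sheep red blood cells and loaded into chambers. Haemolytic zones were counted per 10⁶ lymphocytes. Values are means of three experiments, compared against cells from control animals.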

[12] = Stimulation of immune response in pretreated spleen cells isolated from Graffi myeloid tumor bearing hamster assessed as migration area after 16 hrs by indirect agarose technique; type: cell-based; settings: cricetinae; procedure, shortened: as §1
PBL [13] = test: Cytotoxicity against solid form of Graffi myeloid tumor bearing hamster PBL after 24 hrs by trypan blue assay; type: cell-based; settings: Cricetinae; procedure, shortened: as §3
[14] = Cytotoxicity against thymocytes isolated from solid form of Graffi myeloid tumor bearing hamster pretreated at 0.5 mg/ml, ip for 5 days measured after 24 hrs by trypan blue assay; settings: cricetinae, thymocyte; procedure, shortened: as §2
PBL [15] = test: Stimulation of immune response in pretreated PBL isolated from Graffi myeloid tumor bearing hamster assessed as migration area after 16 hrs by indirect agarose technique; type: cell-based; settings: cricetinae; procedure, shortened: as §1
PBL [16] = test: Stimulation of immune response in pretreated PBL isolated from Graffi myeloid tumor bearing hamster assessed as ratio of migration area of experimental cells to control cells after 16 hrs by indirect agarose technique; type: cell-based; settings: cricetinae; procedure, shortened: as §1
[17] = Stimulation of immune response in pretreated spleen cells isolated from Graffi myeloid tumor bearing hamster assessed as ratio of migration area of experimental cells to control cells after 16 hrs by indirect agarose technique; type: cell-based; settings: cricetinae; procedure, shortened: as §1

In the case of `CCNC(=S)NNC(=O)c1cc2c(s1)CCCC2`, the Ratio [1] is reported as 0.08, the Activity (PBL [2]) is reported as 768 and the Activity [3] is reported as “Toxic”. The Activity [4] was “Not Active”, the Activity [5] was 2040 and the Activity [6] was “Not Active”. The IC50 (PBL [7]) was 14 nM, the IC50 [8] was 110 nM and the Activity [9] was 146 mm2. For the same compound, the Activity (PBL [10]) was “Not Active”.

`CCNC(=S)NNC(=O)c1ccc(-c2ccccc2)s1` showed an Activity [11] of 2010, a Ratio [1] of 0.104 and an Activity (PBL [2]) of 5200. For the same compound, the Activity [4] was “Not Active”, the Activity [5] was 7800 and the Activity [6] was “Not Active”. For the same compound, the IC50 (PBL [7]) was 320 nM, the Activity [12] was 822 mm2 and the IC50 [8] was 2100 nM. It also gave an IC50 (PBL [13]) of 1640 nM, an IC50 [14] of 3500 nM and an Activity [9] of 202 mm2. The Activity (PBL [10]) was “Not Active”.

Compound `Nn1c(-c2cc3c(s2)CCCC3)n[nH]c1=S` has an Activity (PBL [15]) of 1800 mm2, an Activity [11] of 3920 and a Ratio [1] of 0.532. For the same compound, the Activity (PBL [2]) was 5869, the Activity [4] was “Not Active” and the Activity [5] was 7250. The Activity [6] was “Not Active”, the Ratio (PBL [16]) was 1.654 and the IC50 (PBL [7]) was 140 nM. The Activity [12] was 1286 mm2, the IC50 [8] was 2200 nM and the IC50 (PBL [13]) was 2670 nM. For the same compound, the IC50 [14] was 12 nM, the Activity [9] was 1024 mm2 and the Activity (PBL [10]) was “Not Active”.

`CCn1c(-c2cc3c(s2)CCCC3)n[nH]c1=S` gave an Activity [11] of 3700, a Ratio [1] of 0.518 and an Activity (PBL [2]) of 4992. For the same compound, the Activity [4] was “Not Active”, the Activity [5] was 5287 and the Activity [6] was “Not Active”. For the same compound, the Ratio [17] was 0, the Ratio (PBL [16]) was 0.001 and the IC50 (PBL [7]) was 290 nM. The Activity [12] was 1823 mm2, the IC50 [8] was 120 nM and the IC50 (PBL [13]) was 1810 nM. The IC50 [14] was 460 nM, the Activity [9] was 997 mm2 and the Activity (PBL [10]) was “Not Active”.

`Nn1c(-c2ccc(-c3ccccc3)s2)n[nH]c1=S` gave an Activity [11] of 4700, a Ratio [1] of 0.954 and an Activity (PBL [2]) of 19920. For the same compound, the Activity [4] was “Not Active”, the Activity [5] was 19200 and the Activity [6] was “Not Active”. For the same compound, the IC50 (PBL [7]) was 12 nM, the Activity [12] was 2332 mm2 and the IC50 [8] was 240 nM. The IC50 [14] was 0.001 nM, the Activity [9] was 1836 mm2 and the Activity (PBL [10]) was “Not Active”.

`CCNc1nnc(-c2cc3c(s2)CCCC3)s1` gave an Activity [11] of 3928, a Ratio [1] of 0.581 and an Activity (PBL [2]) of 14288. For the same compound, the Activity [4] was “Not Active”, the Activity [5] was 15300 and the Activity [6] was “Not Active”. It also gave an IC50 (PBL [7]) of 410 nM, an Activity [12] of 1788 mm2 and an IC50 [8] of 260 nM. The IC50 (PBL [13]) was 320 nM, the IC50 [14] was 0.0052 nM and the Activity [9] was 1118 mm2. The Activity (PBL [10]) was “Not Active”.
